Measured values reported in ChEMBL document CHEMBL1649165, “Activity profile in vitro of micafungin against Spanish clinical isolates of common and emerging species of yeasts and molds” (2009).

How the values were obtained:
Format in all cases: functional
[1] = system: Candida albicans; test: Antimicrobial activity against Candida albicans by broth microdilution method
Procedure, shortened: (§1)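 Clinical isolates from human patients, tested by broth microdilution using the AFST-EUCAST reference procedure for fermentative yeasts. The MIC was read per that reference method.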

[2] = system: Candida parapsilosis; test: Antimicrobial activity against Candida parapsilosis by broth microdilution method; settings: Lodderomyces parapsilosis; procedure, shortened: as §1
[3] = system: Candida tropicalis; test: Antimicrobial activity against Candida tropicalis by broth microdilution method; procedure, shortened: as §1
[4] = system: Nakaseomyces glabratus; test: Antimicrobial activity against Candida glabrata by broth microdilution method; procedure, shortened: as §1
[5] = system: Pichia kudriavzevii; test: Antimicrobial activity against Candida krusei by broth microdilution method; procedure, shortened: as §1
[6] = system: Meyerozyma guilliermondii; test: Antimicrobial activity against Candida guilliermondii by broth microdilution method; procedure, shortened: as §1
[7] = system: Clavispora lusitaniae; test: Antimicrobial activity against Candida lusitaniae by broth microdilution method; procedure, shortened: as §1
[8] = system: Kluyveromyces marxianus; test: Antimicrobial activity against Candida kefyr by broth microdilution method; procedure, shortened: as §1
[9] = system: Diutina rugosa; test: Antimicrobial activity against Candida rugosa by broth microdilution method; procedure, shortened: as §1
[10] = system: Debaryomyces hansenii; test: Antimicrobial activity against Candida famata by broth microdilution method; procedure, shortened: as §1
[11] = system: Wickerhamomyces anomalus; test: Antimicrobial activity against Candida pelliculosa by broth microdilution method; settings: Hansenula anomala; procedure, shortened: as §1
[12] = system: Torulaspora delbrueckii; test: Antimicrobial activity against Candida coliculosa by broth microdilution method; procedure, shortened: as §1
[13] = system: Pichia norvegensis; test: Antimicrobial activity against Candida norvegensis by broth microdilution method; procedure, shortened: as §1
[14] = system: [Candida] intermedia; test: Antimicrobial activity against Candida intermedia by broth microdilution method; settings: Sungouiella intermedia; procedure, shortened: as §1
[15] = system: [Candida] inconspicua; test: Antimicrobial activity against Candida inconspicua by broth microdilution method; settings: Pichia inconspicua; procedure, shortened: as §1
[16] = system: Candida metapsilosis; test: Antimicrobial activity against Candida metapsilosis by broth microdilution method; settings: Lodderomyces metapsilosis; procedure, shortened: as §1
[17] = system: Candida orthopsilosis; test: Antimicrobial activity against Candida orthopsilosis by broth microdilution method; settings: Lodderomyces orthopsilosis; procedure, shortened: as §1
[18] = system: Kazachstania pintolopesii; test: Antimicrobial activity against Candida pintolopesii by broth microdilution method; settings: Arxiozyma pintolopesii; procedure, shortened: as §1
[19] = system: [Candida] zeylanoides; test: Antimicrobial activity against Candida zeylanoides by broth microdilution method; settings: Dujonia zeylanoides; procedure, shortened: as §1
[20] = system: Magnusiomyces capitatus; test: Antimicrobial activity against Dipodascus capitatus by broth microdilution method
[21] = system: Saccharomyces cerevisiae; test: Antimicrobial activity against Saccharomyces cerevisiae by broth microdilution method
[22] = system: Yarrowia lipolytica; test: Antimicrobial activity against Yarrowia lipolytica by broth microdilution method
[23] = system: Geotrichum candidum; test: Antimicrobial activity against Galactomyces geotrichum by broth microdilution method
[24] = system: Cryptococcus deneoformans; test: Antimicrobial activity against Cryptococcus neoformans var. neoformans by broth microdilution method
Procedure, shortened: (§2)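 Clinical isolates of nonfermentative yeasts, tested by broth microdilution following EUCAST recommendations. The only change from that method was a minor modification to improve growth.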

[25] = system: Trichosporon asahii; test: Antimicrobial activity against Trichosporon asahii by broth microdilution method
Procedure, shortened: (§3)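 Nonfermentative yeast clinical isolates (Rhodotorula, Trichosporon) tested by broth microdilution. The EUCAST yeast recommendations were followed strictly, with one minor modification to improve growth. MIC was read as the endpoint.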

[26] = system: Rhodotorula mucilaginosa; test: Antimicrobial activity against Rhodotorula mucilaginosa by broth microdilution method; procedure, shortened: as §3
[27] = system: Trichosporon inkin; test: Antimicrobial activity against Trichosporon inkin by broth microdilution method; procedure, shortened: as §3
[28] = system: Trichosporon ovoides; test: Antimicrobial activity against Trichosporon ovoides by broth microdilution method; procedure, shortened: as §3
[29] = system: Trichosporon dermatis; test: Antimicrobial activity against Trichosporon dermatis by broth microdilution method; settings: Cutaneotrichosporon dermatis; procedure, shortened: as §3
[30] = system: Trichosporon jirovecii; test: Antimicrobial activity against Trichosporon jirovecii by broth microdilution method; settings: Cutaneotrichosporon jirovecii; procedure, shortened: as §3
[31] = system: Naganishia albida; test: Antimicrobial activity against Cryptococcus albidus by broth microdilution method; procedure, shortened: as §2
[32] = system: Ustilago; test: Antimicrobial activity against Ustilago spp by broth microdilution method
[33] = system: Rhodotorula glutinis; test: Antimicrobial activity against Rhodotorula glutinis by broth microdilution method; procedure, shortened: as §3
[34] = system: Papiliotrema laurentii; test: Antimicrobial activity against Cryptococcus laurentii by broth microdilution method; procedure, shortened: as §2
[35] = system: Trichosporon domesticum; test: Antimicrobial activity against Trichosporon mycotoxinivorans by broth microdilution method; settings: Apiotrichum domesticum
Procedure, shortened: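 Spanish human clinical isolates were tested as nonfermentative yeasts by broth microdilution. The method strictly followed the EUCAST recommendations, with a minor modification to improve growth, and the read-out was the MIC.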

[36] = system: Trichosporon; test: Antimicrobial activity against Trichosporon spp. by broth microdilution method; procedure, shortened: as §3

OC(Cn1cncn1)(Cn1cncn1)c1ccc(F)cc1F [FLUCONAZOLE]
4 µg/mL: MIC50 [4] | MIC50 [6] | MIC50 [21] | MIC50 [27] | MIC90 [27]
64 µg/mL: MIC50 [23]
16 µg/mL: MIC50 [20] | MIC50 [24] | MIC50 [25] | MIC50 [28] | MIC50 [29] | MIC50 [30] | MIC50 [31] | MIC50 [32] | MIC50 [33] | MIC50 [34] | MIC50 [35] | MIC50 [36]
2 µg/mL: MIC90 [3]
> 64 µg/mL: MIC90 [5] | MIC90 [6] | MIC90 [9] | MIC90 [10] | MIC90 [11] | MIC90 [12] | MIC90 [13] | MIC90 [14] | MIC90 [15] | MIC90 [16] | MIC90 [17] | MIC90 [18] | MIC90 [19] | MIC90 [21] | MIC90 [22] | MIC90 [23] | MIC90 [24] | MIC90 [25] | MIC50 [26] | MIC90 [26] | MIC90 [28] | MIC90 [29] | MIC90 [30] | MIC90 [31] | MIC90 [32] | MIC90 [33] | MIC90 [34] | MIC90 [35] | MIC90 [36]
8 µg/mL: MIC50 [9] | MIC50 [10] | MIC50 [11] | MIC50 [12] | MIC50 [13] | MIC50 [14] | MIC50 [15] | MIC50 [16] | MIC50 [17] | MIC50 [18] | MIC50 [19] | MIC50 [22]
0.12 µg/mL: MIC50 [1]
0.5 µg/mL: MIC50 [2] | MIC90 [8]
0.25 µg/mL: MIC90 [1] | MIC50 [3] | MIC50 [7] | MIC50 [8]
1 µg/mL: MIC90 [2] | MIC90 [7]
32 µg/mL: MIC90 [4] | MIC50 [5] | MIC90 [20]
